The text below walks through data of ChEMBL document CHEMBL1158683, “Cytotoxic sesquiterpenoids from Ratibida columnifera” (1999).

Converted amounts (≈) assume the structure as drawn. The source made the active and inactive calls. The calls are words filed in the database; no cut-off is given here.

System in one assay: not listed separately
Kind of assay: Cytotoxicity against human BC1 cells. It is filed as functional. The conditions noted are these: read-out: ED50 (the source's name).
Take `C=C1C(=O)O[C@@H]2[C@@H]1C[C@@H](O)[C@H](C)[C@@](O)(C(=O)/C=C/C)[C@H]2OC(=O)C(C)CC` (some centres undefined): the EC50 stood at 0.8 µg/mL (≈ 2.1 µM).

For a further assay, the system named is Lu1. Kind of assay: Cytotoxicity against human Lu1 cells. The conditions noted are these: read-out: ED50 (the source's name). It is filed as functional.
Turning to `C=C1C(=O)O[C@@H]2[C@@H]1C[C@@H](O)[C@H](C)[C@@](O)(C(=O)/C=C/C)[C@H]2OC(=O)C(C)CC` (some centres undefined), the EC50 stood at 0.9 µg/mL (≈ 2.37 µM).

The next assay concerns Col2. Put plainly: Cytotoxicity against human Col2 cells. It is filed as functional. The conditions noted are these: read-out: ED50 (the source's name).
Take `C=C1C(=O)O[C@@H]2[C@@H]1C[C@@H](O)[C@H](C)[C@@](O)(C(=O)/C=C/C)[C@H]2OC(=O)C(C)CC` (some centres undefined): the EC50 amounted to 1.1 µg/mL (≈ 2.89 µM).

A further assay has as its system KB. Put plainly: Cytotoxicity against human KB cells. The following applies: read-out: ED50 (the source's name). Format: functional.
Consider `C=C1C(=O)O[C@@H]2[C@@H]1C[C@@H](O)[C@H](C)[C@@](O)(C(=O)/C=C/C)[C@H]2OC(=O)C(C)CC` (some centres undefined), for which the EC50 turned out to be 1 µg/mL (≈ 2.63 µM).

System in another assay: not listed separately
Put plainly: Cytotoxicity against human multidrug-resistant KB-V1+ cells in presence of vinblastine. Format: functional. The conditions noted are these: read-out: ED50 (the source's name).
For `C=C1C(=O)O[C@@H]2[C@@H]1C[C@@H](O)[C@H](C)[C@@](O)(C(=O)/C=C/C)[C@H]2OC(=O)C(C)CC` (some centres undefined), the EC50 was determined as 1.6 µg/mL.

System in the next assay: not listed separately
Kind of assay: Cytotoxicity against human multidrug-resistant KBV1 cells in absence of vinblastine. The conditions noted are these: KB-V1, read-out: ED50 (the source's name). Format: functional.
As to `C=C1C(=O)O[C@@H]2[C@@H]1C[C@@H](O)[C@H](C)[C@@](O)(C(=O)/C=C/C)[C@H]2OC(=O)C(C)CC` (some centres undefined), the EC50 is 0.9 µg/mL (≈ 2.37 µM).

The next assay relates to LNCaP. Kind of assay: Cytotoxicity against hormone-dependent human LNCaP cells. It is filed as functional. The following applies: read-out: ED50 (the source's name).
In the case of `C=C1C(=O)O[C@@H]2[C@@H]1C[C@@H](O)[C@H](C)[C@@](O)(C(=O)/C=C/C)[C@H]2OC(=O)C(C)CC` (some centres undefined), the EC50 worked out at 0.5 µg/mL (≈ 1.31 µM).

In the next assay the test system is ASK. Put plainly: Cytotoxicity against human ASK cells at 20 ug/mL. Format: functional, cell-based.
Conditions: not given
Take `C=C1C(=O)O[C@@H]2[C@@H]1C[C@@H](O)[C@H](C)[C@@](O)(C(=O)/C=C/C)[C@H]2OC(=O)C(C)CC` (some centres undefined): the outcome was inactive.

For another assay, the system named is A2780. Put plainly: Induction of apoptosis in human p53 wild type A2780S at 0.15 uM after 24 hrs by TdT assay. It is filed as functional.
Conditions: not given
An outline of the steps: (§1)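 A2780S (p53 wild-type) and A2780R (p53 mutant) ovarian carcinoma cells were exposed for 24 h at 0–30 µM. Cells (10^6) were trypsinized and fixed in 1% methanol-free formaldehyde/PBS for 15 min on ice. They were washed twice with PBS and fixed in 80% EtOH at −20 °C for 16 h. A TdT assay (APO-Direct kit, minor modifications) then scored % apoptotic cells.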
For the compound `C=C1C(=O)O[C@@H]2[C@@H]1C[C@@H](O)[C@H](C)[C@@](O)(C(=O)/C=C/C)[C@H]2OC(=O)C(C)CC` (some centres undefined), the Activity came out at 1.17%.

For a further assay, the system named is A2780. Put plainly: Induction of apoptosis in human p53 wild type A2780S at 1.5 uM after 24 hrs by TdT assay. It is filed as functional.
Conditions: not given
Put shortly: as §1
`C=C1C(=O)O[C@@H]2[C@@H]1C[C@@H](O)[C@H](C)[C@@](O)(C(=O)/C=C/C)[C@H]2OC(=O)C(C)CC` (some centres undefined) returned an Activity of 1.27%.

The test system of the next assay is A2780. Put plainly: Induction of apoptosis in human p53 wild type A2780S at 7.5 uM after 24 hrs by TdT assay. It is filed as functional.
Conditions: not given
An outline of the steps: as §1
Turning to `C=C1C(=O)O[C@@H]2[C@@H]1C[C@@H](O)[C@H](C)[C@@](O)(C(=O)/C=C/C)[C@H]2OC(=O)C(C)CC` (some centres undefined), the Activity is on record as 61.31%.

The next assay relates to A2780. Put plainly: Induction of apoptosis in human p53 wild type A2780S at 15 uM after 24 hrs by TdT assay. It is filed as functional.
Conditions: not given
An outline of the steps: as §1
`C=C1C(=O)O[C@@H]2[C@@H]1C[C@@H](O)[C@H](C)[C@@](O)(C(=O)/C=C/C)[C@H]2OC(=O)C(C)CC` (some centres undefined) returned an Activity of 51.67%.

The next assay deals with A2780. Kind of assay: Induction of apoptosis in human p53 wild type A2780S at 30 uM after 24 hrs by TdT assay. It is filed as functional.
Conditions: not given
Put shortly: as §1
Compound `C=C1C(=O)O[C@@H]2[C@@H]1C[C@@H](O)[C@H](C)[C@@](O)(C(=O)/C=C/C)[C@H]2OC(=O)C(C)CC` (some centres undefined) yielded an Activity of 78.14%.

Another assay relates to A2780. Kind of assay: Induction of apoptosis in human p53 […] at 15 uM after 24 hrs by TdT assay. Format: functional. The following applies: in the assay text read “A2780R” for “A2780S”. Put shortly:
as §1
As to `C=C1C(=O)O[C@@H]2[C@@H]1C[C@@H](O)[C@H](C)[C@@](O)(C(=O)/C=C/C)[C@H]2OC(=O)C(C)CC` (some centres undefined), the Activity is recorded as 31.87%.

For the next assay, the system named is A2780. Kind of assay: Induction of apoptosis in human p53 […] at 30 uM after 24 hrs by TdT assay. It is filed as functional. The following applies: in the assay text read “A2780R” for “A2780S”. Put shortly: as §1
`C=C1C(=O)O[C@@H]2[C@@H]1C[C@@H](O)[C@H](C)[C@@](O)(C(=O)/C=C/C)[C@H]2OC(=O)C(C)CC` (some centres undefined): the Activity is recorded as 49.25%.

System in another assay: not listed separately
Kind of assay: Inhibition of tubulin polymerization at 10 to 100 uM.
Conditions: not given
As to `C=C1C(=O)O[C@@H]2[C@@H]1C[C@@H](O)[C@H](C)[C@@](O)(C(=O)/C=C/C)[C@H]2OC(=O)C(C)CC` (some centres undefined), the outcome was inactive.

A further assay deals with T1, DNA topoisomerase 1 (Homo sapiens) (UniProt P11387).
T1 sequence (whole entry): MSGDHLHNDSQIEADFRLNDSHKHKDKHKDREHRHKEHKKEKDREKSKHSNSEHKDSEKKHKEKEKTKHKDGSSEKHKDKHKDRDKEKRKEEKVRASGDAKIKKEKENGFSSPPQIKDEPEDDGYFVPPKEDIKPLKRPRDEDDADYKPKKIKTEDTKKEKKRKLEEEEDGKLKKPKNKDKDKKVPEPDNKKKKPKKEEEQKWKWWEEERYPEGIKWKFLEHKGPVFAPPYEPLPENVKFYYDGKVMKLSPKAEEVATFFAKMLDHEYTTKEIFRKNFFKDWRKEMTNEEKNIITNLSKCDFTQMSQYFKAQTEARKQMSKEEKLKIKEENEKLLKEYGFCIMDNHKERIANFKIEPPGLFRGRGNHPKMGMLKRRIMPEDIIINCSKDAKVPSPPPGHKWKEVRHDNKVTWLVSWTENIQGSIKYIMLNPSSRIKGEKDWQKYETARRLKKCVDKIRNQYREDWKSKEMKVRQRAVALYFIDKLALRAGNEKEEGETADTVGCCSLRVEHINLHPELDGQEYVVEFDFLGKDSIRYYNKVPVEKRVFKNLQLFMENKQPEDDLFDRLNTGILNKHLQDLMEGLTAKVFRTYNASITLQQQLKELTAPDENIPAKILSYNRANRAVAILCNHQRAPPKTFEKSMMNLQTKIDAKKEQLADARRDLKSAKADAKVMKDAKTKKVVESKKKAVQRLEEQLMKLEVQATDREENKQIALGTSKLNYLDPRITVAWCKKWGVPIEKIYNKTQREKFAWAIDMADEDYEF
Kind of assay: Inhibition of topoisomerase 1 at 10 to 100 uM.
Conditions: not given
Consider `C=C1C(=O)O[C@@H]2[C@@H]1C[C@@H](O)[C@H](C)[C@@](O)(C(=O)/C=C/C)[C@H]2OC(=O)C(C)CC` (some centres undefined), for which the outcome was inactive.

System in the next assay: not listed separately
Kind of assay: Inhibition of topoisomerase 2 at 10 to 100 uM.
Conditions: not given
On to `C=C1C(=O)O[C@@H]2[C@@H]1C[C@@H](O)[C@H](C)[C@@](O)(C(=O)/C=C/C)[C@H]2OC(=O)C(C)CC` (some centres undefined), for which the outcome was inactive.

The subject of a further assay is Nucleic Acid. Kind of assay: Binding affinity to DNA assessed as DNA intercalation. Format: nucleic-acid assay.
Conditions: not given
As for `C=C1C(=O)O[C@@H]2[C@@H]1C[C@@H](O)[C@H](C)[C@@](O)(C(=O)/C=C/C)[C@H]2OC(=O)C(C)CC` (some centres undefined), the outcome was inactive.

The next assay relates to M109. Kind of assay: Antitumor activity against mouse M109 cells xenografted CDF1 mouse model at 8 mg/kg, ip for 5 days. Format: functional. The following applies: route intraperitoneal. An outline of the steps:
(§2)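 A 2% w/v brei of M109 murine lung carcinoma was prepared in RPMI from harvested solid tumors. Female CDF1 mice (six per group) were implanted ip with 0.5 mL. Compound was given ip daily for 5 days, beginning 1 day after implantation. The endpoint was lifespan, expressed as %T/C (treated over control lifespan × 100%).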
Compound `C=C1C(=O)O[C@@H]2[C@@H]1C[C@@H](O)[C@H](C)[C@@](O)(C(=O)/C=C/C)[C@H]2OC(=O)C(C)CC` (some centres undefined) yielded a T/C of 103%.

A further assay concerns M109. Put plainly: Antitumor activity against mouse M109 cells xenografted CDF1 mouse model at 24 mg/kg, ip for 5 days. It is filed as functional. The following applies: route intraperitoneal. Put shortly: as §2
As to `C=C1C(=O)O[C@@H]2[C@@H]1C[C@@H](O)[C@H](C)[C@@](O)(C(=O)/C=C/C)[C@H]2OC(=O)C(C)CC` (some centres undefined), the T/C amounted to 113%.

For the next assay, the system named is A2780R. Kind of assay: Induction of apoptosis in human p53 mutant A2780R at 1.5 uM after 24 hrs by TdT assay.
Conditions: not given
For the compound `C=C1C(=O)O[C@@H]2[C@@H]1C[C@@H](O)[C@H](C)[C@@](O)(C(=O)/C=C/C)[C@H]2OC(=O)C(C)CC` (some centres undefined), the Activity was determined as 1.66%.

The subject of another assay is A2780. Kind of assay: Induction of apoptosis in human p53 mutant A2780R at 7.5 uM after 24 hrs by TdT assay.
Conditions: not given
With `C=C1C(=O)O[C@@H]2[C@@H]1C[C@@H](O)[C@H](C)[C@@](O)(C(=O)/C=C/C)[C@H]2OC(=O)C(C)CC` (some centres undefined), the Activity came to 2.63%.

The next assay deals with A2780. Kind of assay: Induction of apoptosis in human p53 mutant A2780R at 0.15 uM after 24 hrs by TdT assay.
Conditions: not given
Turning to `C=C1C(=O)O[C@@H]2[C@@H]1C[C@@H](O)[C@H](C)[C@@](O)(C(=O)/C=C/C)[C@H]2OC(=O)C(C)CC` (some centres undefined), the Activity was 0.77%.
